From article PMC8992012 (Bioorganic & medicinal chemistry, 2021)

Tested on: NF-κB
Test: NF-κB activation using THP1-Blue NF-κB cells
Assay type: cell-based, human
Conditions: for NF-κB activity (in words, SAR text to Table 1): compound alone, 5 μM, 20h
Summary of the method: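 THP1-Blue NF-κB cells carry a stably integrated NF-κB-inducible SEAP. They were plated at 10^5 cells/well in RPMI with 10% FBS, penicillin, streptomycin and Normocin, then treated for 20 h with 5 μM test compound (0.5% DMSO final), alone or with LPS at 10 ng/mL. Supernatant SEAP was read colorimetrically at 630 nm. Signals were two-point normalized: baseline (vehicle or LPS) 100%, reference hit 200%.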

Question: Which “NF-κB activity (in words, SAR text to Table 1)” value (shortened to “NF-κB activity”) does the source give for O=C(Nc1nc(-c2cccc3ccccc23)cs1)c1ccc(S(=O)(=O)N2CCCCC2)cc1 [Compound 12q, N-(4-(naphthalen-1-yl)thiazol-2-yl)-4-(piperidin-1-ylsulfonyl)benzamide] here?
Answer: equally potent

Question: Which “NF-κB activity” value does the source give for Cc1ccc(C)c(-c2ccc(NC(=O)c3ccc(S(=O)(=O)N4CCCCC4)cc3)cn2)c1 [Compound 18d, N-(6-(2,5-dimethylphenyl)pyridin-3-yl)-4-(piperidin-1-ylsulfonyl)benzamide] here?
Answer: none of these molecules that replaced the thiazole functionality was active

Question: For Cc1ccc2c(c1)-c1nc(NC(=O)c3ccc(S(=O)(=O)N4CCCCC4)cc3)sc1CC2 [Compound 12s, N-(8-methyl-4,5-dihydronaphtho[1,2-d]thiazol-2-yl)-4-(piperidin-1-ylsulfonyl)benzamide], which “NF-κB activity” value is on record?
Answer: weakly active

Question: How did the “NF-κB activity” value turn out when C#Cc1ccc(C)c(-c2csc(NC(=O)c3ccc(S(=O)(=O)N4CCCCC4)cc3)n2)c1 [Compound 12t, N-(4-(5-ethynyl-2-methylphenyl)thiazol-2-yl)-4-(piperidin-1-ylsulfonyl)benzamide] was run?
Answer: inactive

Question: With CCCN(CC)S(=O)(=O)c1ccc(C(=O)Nc2nc(-c3cc(C)ccc3C)cs2)cc1 [Compound 54a, N-(4-(2,5-dimethylphenyl)thiazol-2-yl)-4-(N-ethyl-N-propylsulfamoyl)benzamide] as the compound, how does the “NF-κB activity” value read?
Answer: active

Question: Cc1ccc(C)c(-c2cccc(NC(=O)c3ccc(S(=O)(=O)N4CCCCC4)cc3)n2)c1 [Compound 18b, N-(6-(2,5-dimethylphenyl)pyridin-2-yl)-4-(piperidin-1-ylsulfonyl)benzamide] was tested. Which “NF-κB activity” value did it give?
Answer: none of these molecules that replaced the thiazole functionality was active

Question: Which “NF-κB activity” value does the source give for CC(=O)N1CCN(S(=O)(=O)c2ccc(C(=O)Nc3nc(-c4cc(C)ccc4C)cs3)cc2)CC1 [Compound 54j, 4-((4-acetylpiperazin-1-yl)sulfonyl)-N-(4-(2,5-dimethylphenyl)thiazol-2-yl)benzamide] here?
Answer: inactive

Question: With CCC#Cc1sc(NC(=O)c2ccc(S(=O)(=O)N3CCCCC3)cc2)nc1-c1cc(C)ccc1C [Compound 18p, N-(5-(but-1-yn-1-yl)-4-(2,5-dimethylphenyl)thiazol-2-yl)-4-(piperidin-1-ylsulfonyl)benzamide] as the compound, how does the “NF-κB activity” value read?
Answer: very potent

Question: How did the “NF-κB activity” value turn out when Cc1ccc(C)c(-c2csc(NC(=O)c3ccc(C(=O)N4CCCCC4)cc3)n2)c1 [Compound 45c, N-(4-(2,5-dimethylphenyl)thiazol-2-yl)-4-(piperidine-1-carbonyl)benzamide] was run?
Answer: none of these modifications at site E was tolerated

Question: For Cc1ccc(C)c(Cc2csc(NC(=O)c3ccc(S(=O)(=O)N4CCCCC4)cc3)n2)c1 [Compound 12f, N-(4-(2,5-dimethylbenzyl)thiazol-2-yl)-4-(piperidin-1-ylsulfonyl)benzamide], which “NF-κB activity” value is on record?
Answer: inactive

Question: With Cc1ccc(C)c(-c2csc(NC(=O)c3ccc(S(=O)(=O)N4CCCCC4)c(N)c3)n2)c1 [Compound 42k, 3-amino-N-(4-(2,5-dimethylphenyl)thiazol-2-yl)-4-(piperidin-1-ylsulfonyl)benzamide] as the compound, how does the “NF-κB activity” value read?
Answer: decline in activity

Question: Cc1csc(NC(=O)c2ccc(S(=O)(=O)N3CCCCC3)cc2)n1 [Compound 12g, N-(4-methylthiazol-2-yl)-4-(piperidin-1-ylsulfonyl)benzamide] was tested. Which activation at 5 µM (Homo sapiens, 20 h, read-out: NF-κB SEAP Compound alone % Activation) did it give?
Answer: 100%

Question: What about the “NF-κB activity” value of the same compound?
Answer: None of these molecules had any NF-κB activity

Question: Cc1ccc(C)c(-c2csc(NCc3ccc(S(=O)(=O)N4CCCCC4)cc3)n2)c1 [Compound 34a, 4-(2,5-dimethylphenyl)-N-(4-(piperidin-1-ylsulfonyl)benzyl)thiazol-2-amine] was tested. Which “NF-κB activity” value did it give?
Answer: inactive

Question: With Cc1ccc(C)c(-c2nc(NC(=O)c3ccc(S(=O)(=O)N4CCCCC4)cc3)sc2-c2ccco2)c1 [Compound 18j, N-(4-(2,5-dimethylphenyl)-5-(furan-2-yl)thiazol-2-yl)-4-(piperidin-1-ylsulfonyl)benzamide] as the compound, how does the “NF-κB activity” value read?
Answer: completely inactive
